Experimental data from different studies.
Lines come from different studies, so protocols differ.
Effect on: metabolic stability
Species: human

| SMILES | system | conditions | half-life [min] |
| --- | --- | --- | --- |
| CC(C)(C)c1ccc(O)c(CN(Cc2cc(C(C)(C)C)ccc2O)C2CCC(NC(N)=O)CC2)c1 (stereo not shown) | liver microsomes | 1 µM, pH 7.4 | 39.8 |
| CCCCCCCc1c(C)nc2cc(OC)ccc2c1O | liver microsomes | 1 µM | 10.2 |
| COc1ccc(CNc2c(CO)cnc3c(C4CC4)cc(C#N)cc23)cc1Cl | liver microsomes | – | 19.5 |
| CCCCOC(=O)NS(=O)(=O)c1sc(CC(C)C)cc1-c1ccc2c(c1)CN(C(C)=O)CC2 | liver microsomes | 1 µM, pH 7.4 | 5.4 |
| COc1ccc2nc3cc(Cl)ccc3c(Nc3cc(CN4CCCC4)c(O)c(CN4CCCC4)c3)c2n1 | hepatocytes | 1 µM | 468 |
| O=C(N[C@H](Cc1c[nH]c2ccccc12)C(=O)Nc1ccncc1)c1ccc(-c2ccc(F)c(F)c2)cc1F | liver microsomes | – | 18 |
| O=C(OC(C(F)(F)F)C(F)(F)F)N1CCc2ccccc2C1 | liver microsomes | – | 21 |
| Cc1ccc(S(=O)(=O)Nc2cccc(-c3nnn[nH]3)c2)cc1C(F)(F)F | liver microsomes | – | 4 |
| CCN(CC)CCNC(=O)c1c(C)[nH]c(/C=C2\C(=O)Nc3ccc(F)cc32)c1C | liver microsomes | 1 µM, pH 7.4 | 37.4 |
| CCCCOC(=O)NS(=O)(=O)c1sc(CC(C)C)cc1-c1cccc2c1CN(C(C)=O)C2 | liver microsomes | 1 µM, pH 7.4 | 15 |
| CC(C)NCC(O)COc1cccc2ccccc12 (stereo not shown) | liver microsomes | 1 µM, pH 7.4 | 58.6 |
| NCc1ccccc1 | hepatocytes | 5 µM | 76.3 |
| O=C1CCN(C(=O)Nc2ccc(F)c(Cl)c2)[C@H]2CCCC[C@@H]12 (relative stereo) | liver microsomes | – | > 56 |
| C/C=C/C[C@H](C)[C@@H](OC)[C@@H](C)[C@H](O)C[C@H]1OC(=O)C=C[C@H]1CC | liver microsomes | – | 6.7 |
| COc1ccc2cc(C(=O)Nc3ccc4c(c3)CN(C3CCC(=O)NC3=O)C4=O)ccc2c1 (stereo not shown) | liver microsomes | 2 µM, 1 h | 3.8 |
| CC(C)(C)C[C@@H]1N[C@@H](C(=O)N[C@H]2C[C@@](C)(O)C2)[C@H](c2cccc(Cl)c2F)[C@]12C(=O)Nc1cc(Cl)ccc12 | liver microsomes | – | > 60 |
| O=C(N[C@H](Cc1c[nH]c2ccccc12)C(=O)Nc1ccncc1)c1ccc(-c2cccc(F)c2)cc1F | liver microsomes | – | 18 |
| Cc1cnc(Nc2ccc(C(=O)NC3CCNCC3)c(F)c2)nc1Nc1cc(NS(=O)(=O)C(C)(C)C)cc(C(=O)NCCOCCOCCOCCC(=O)N2CCC(NC(=O)c3ccc(Nc4ncc(C)c(Nc5ccc(Cl)c(NS(=O)(=O)C(C)(C)C)c5)n4)cc3F)CC2)c1 | liver microsomes | – | 8.2 |
| CC[C@@H]1C=CC(=O)O[C@@H]1C[C@@H](O)[C@H](C)[C@H](OC)[C@@H](C)Cc1ccccc1 | liver microsomes | – | 5.4 |
| Cc1ccc(S(=O)(=O)Nc2cccc(-c3nnn[nH]3)c2)cc1C | liver microsomes | – | 2 |
| CCSC1CC(=O)C(C)(CCC(=O)Nc2c(O)ccc(C(=O)O)c2O)C2C3CC4CC12CC4(C)O3 (stereo not shown) | liver microsomes | – | 22 |
| Cc1cccc(-n2ncc(Cl)c(Cl)c2=O)c1 | liver microsomes | – | 6.6 |
| CNS(=O)(=O)Cc1ccc2[nH]cc(CCN(C)C)c2c1 | hepatocytes | 5 µM | 448 |
| CCOC(=O)NS(=O)(=O)c1sc(CC(C)C)cc1-c1ccc2c(c1)CN(C)C(=O)C2 | liver microsomes | 1 µM, pH 7.4 | 7.8 |
| O=C(c1ccc(F)cc1)C1CCN(CCn2c(=O)[nH]c3ccccc3c2=O)CC1 | liver microsomes | – | 38.8 |
| CCCCOC(=O)NS(=O)(=O)c1sc(CC(C)C)cc1-c1ccc2c(c1)CCN(C(C)=O)C2 | liver microsomes | 1 µM, pH 7.4 | 8.7 |
| CN1CCN(C(c2ccccc2)c2ccc(Cl)cc2)CC1 (racemic) | liver microsomes | – | > 100 |
| O=C(CC1Cc2ccccc2C1)N[C@H](CN1CCCC1)[C@H](O)c1ccc2c(c1)OCCO2 | liver microsomes | – | 28 |
